Converted amounts (≈) assume the structure as drawn.
Columns and labels:
[1] = biological target: T1, Bile acid receptor (Homo sapiens) (UniProt Q96RI1); test: Agonist activity at FXR in human HepG2 cells assessed as induction of CYP7A1 mrNA expression at 3 uM by quantitative PCR method; format: cell-based
T1 sequence (whole entry): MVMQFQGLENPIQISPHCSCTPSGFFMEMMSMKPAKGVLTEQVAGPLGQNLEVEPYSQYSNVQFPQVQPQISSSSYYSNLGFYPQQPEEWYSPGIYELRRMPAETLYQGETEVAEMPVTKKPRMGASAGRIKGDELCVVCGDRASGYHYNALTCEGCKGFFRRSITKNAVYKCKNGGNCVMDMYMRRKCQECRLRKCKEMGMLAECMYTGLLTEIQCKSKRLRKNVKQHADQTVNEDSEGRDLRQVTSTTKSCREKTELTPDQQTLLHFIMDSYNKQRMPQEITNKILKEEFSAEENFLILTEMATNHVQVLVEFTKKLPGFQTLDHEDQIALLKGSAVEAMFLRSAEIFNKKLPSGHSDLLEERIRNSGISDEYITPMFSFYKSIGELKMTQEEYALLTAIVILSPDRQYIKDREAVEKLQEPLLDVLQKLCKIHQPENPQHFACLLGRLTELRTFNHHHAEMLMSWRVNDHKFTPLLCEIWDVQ
Procedure, shortened: (§1)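 HepG2 cells were seeded at 2 × 10⁶ per well. After 24 h they were switched to MEM with 1% charcoal-stripped FCS, and 24 h later dosed with compound (0.1, 0.3, 1, 3, 10 μM; 0.1% DMSO final) for 24 h. Total RNA was reverse transcribed and analysed by qPCR, GAPDH-normalized, ΔΔCt method. Samples were run in duplicate in ≥4 independent experiments.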

[2] = biological target: T1, Bile acid receptor (Homo sapiens); test: Agonist activity at FXR in human HepG2 cells assessed as induction of CYP7A1 mrNA expression at 10 uM by quantitative PCR method; format: cell-based; procedure, shortened: as §1
[3] = biological target: T1, Bile acid receptor (Homo sapiens); test: Agonist activity at FXR in human HepG2 cells assessed as induction of OSTalpha mrNA expression at 0.3 uM by quantitative PCR method; format: cell-based; procedure, shortened: as §1
[4] = biological target: T1, Bile acid receptor (Homo sapiens); test: Agonist activity at FXR in human HepG2 cells assessed as induction of OSTalpha mrNA expression at 1 uM by quantitative PCR method; format: cell-based; procedure, shortened: as §1
[5] = biological target: T1, Bile acid receptor (Homo sapiens); test: Agonist activity at FXR in human HepG2 cells assessed as induction of BSEP mrNA expression at 1 uM by quantitative PCR method; format: cell-based; procedure, shortened: as §1
[6] = biological target: T1, Bile acid receptor (Homo sapiens); test: Agonist activity at FXR in human HepG2 cells assessed as induction of BSEP mrNA expression at 3 uM by quantitative PCR method; format: cell-based; procedure, shortened: as §1
[7] = biological target: T1, Bile acid receptor (Homo sapiens); test: Agonist activity at FXR in human HepG2 cells assessed as induction of BSEP mrNA expression at 10 uM by quantitative PCR method; format: cell-based; procedure, shortened: as §1
[8] = biological target: T1, Bile acid receptor (Homo sapiens); test: Agonist activity at FXR in human HepG2 cells assessed as induction of IBABP mrNA expression at 0.3 uM by quantitative PCR method; format: cell-based
[9] = biological target: T1, Bile acid receptor (Homo sapiens); test: Agonist activity at FXR in human HepG2 cells assessed as induction of IBABP mrNA expression at 1 uM by quantitative PCR method; format: cell-based
[10] = biological target: T2, G-protein coupled bile acid receptor 1 (Homo sapiens, UniProt Q8TDU6); test: Activity at TGR5 in human NCI-H716 cells assessed as effect on intracellular cAMP accumulation incubated for 60 mins by HTR-FRET assay; format: functional, cell-based
T2 sequence (Q8TDU6 whole entry): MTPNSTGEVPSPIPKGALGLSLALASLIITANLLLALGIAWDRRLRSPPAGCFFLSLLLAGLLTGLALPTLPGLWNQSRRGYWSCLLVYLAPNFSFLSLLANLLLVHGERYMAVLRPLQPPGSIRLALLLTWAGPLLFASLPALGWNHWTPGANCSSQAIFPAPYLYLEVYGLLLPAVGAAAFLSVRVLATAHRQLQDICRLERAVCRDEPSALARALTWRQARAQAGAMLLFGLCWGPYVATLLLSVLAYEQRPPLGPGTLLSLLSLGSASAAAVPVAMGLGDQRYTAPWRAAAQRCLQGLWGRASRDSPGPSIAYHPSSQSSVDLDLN
Procedure, shortened: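 NCI-H716 cells on Matrigel-coated plates were stimulated 24 h after plating with increasing compound concentrations for 60 min at 37 °C in OptiMEM containing 1 mM IBMX. Intracellular cAMP was read by HTRF (Lance kit).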

[11] = biological target: T3, Peroxisome proliferator-activated receptor gamma (Homo sapiens) (UniProt P37231); test: (§2) Activity at GAL4-tagged PPARgamma (unknown origin) expressed in COS7 cells assessed as receptor transactivation by luciferase reporter gene assay; format: cell-based; conditions: COS-7
T3 sequence (whole entry): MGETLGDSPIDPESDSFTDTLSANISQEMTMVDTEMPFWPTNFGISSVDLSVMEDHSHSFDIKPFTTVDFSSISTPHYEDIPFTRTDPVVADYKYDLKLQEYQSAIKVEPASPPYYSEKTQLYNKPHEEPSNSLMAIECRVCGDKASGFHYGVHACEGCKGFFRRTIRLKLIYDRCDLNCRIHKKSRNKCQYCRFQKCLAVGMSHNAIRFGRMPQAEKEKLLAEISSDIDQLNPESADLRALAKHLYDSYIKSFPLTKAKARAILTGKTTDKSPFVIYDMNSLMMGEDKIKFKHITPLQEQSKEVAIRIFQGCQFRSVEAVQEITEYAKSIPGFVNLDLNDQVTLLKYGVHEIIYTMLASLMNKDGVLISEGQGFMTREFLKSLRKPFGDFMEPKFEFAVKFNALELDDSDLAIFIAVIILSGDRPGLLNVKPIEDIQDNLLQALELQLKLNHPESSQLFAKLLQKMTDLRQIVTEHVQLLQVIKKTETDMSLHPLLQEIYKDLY
Procedure, shortened: (§3)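 Each PPAR subtype was tested as a Gal4 fusion carrying the human hinge region and LBD (cDNA from human monocytes) in transiently transfected COS-7 cells (Lipofectamine LTX), with a pFR-Luc reporter and pRL-SV40 for normalization. Compound in 0.1% DMSO was added 5 h post-transfection and incubated overnight. Firefly/renilla RLU was scaled to 1 μM GW7647 (α), L165,041 (δ) or pioglitazone (γ).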

[12] = biological target: T4, Peroxisome proliferator-activated receptor gamma (Homo sapiens, UniProt P37231); test: as §2; format: cell-based, COS-7; procedure, shortened: as §3
T4 sequence (P37231 whole entry): T3 sequence (whole entry)

Homo sapiens [13] = species on record: Homo sapiens; test: Selectivity index, ratio of EC50 for GAL4-tagged PPARalpha (unknown origin) to EC50 for human FXR
Homo sapiens [14] = species on record: Homo sapiens; test: Selectivity index, ratio of EC50 for GAL4-tagged PPARdelta (unknown origin) to EC50 for human FXR
Homo sapiens [15] = species on record: Homo sapiens; test: Selectivity index, ratio of EC50 for human TGR5 to EC50 for human FXR
[16] = Aqueous solubility of the compound; format: physicochemical; conditions: water (aqueous)
HepG2 = test: Cytotoxicity against human HepG2 cells assessed as compound concentration causing reduction in cell viability by LDH release assay; format: cell-based
Procedure, shortened: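 HepG2 cells were plated at 3 × 10⁴ per well. After 24 h they were switched to DMEM with 1% FCS and treated for 48 h; 2% Triton X-100 added 2 h before reading served as 100%. LDH reagent was added to the supernatant for 20 min and absorbance read at 490/690 nm. Triplicates, ≥3 independent repeats.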

COc1ccc(C(=O)Nc2cccc(C(=O)O)c2)c(NC(=O)c2ccc(C(C)(C)C)cc2)c1
Activity [1]: 67% | Activity [2]: 57% | Activity [3]: 198% | Activity [4]: 140% | Activity [5]: 319% | Activity [6]: 326% | Activity [7]: 308% | Activity [8]: 145% | Activity [9]: 161% | EC50 [10]: 30 µM | Emax [11]: 81% | EC50 [12]: 2.99 µM | Ratio EC50 (Homo sapiens [13]): > 1000 | Ratio EC50 (Homo sapiens [14]): > 1000 | Ratio EC50 (Homo sapiens [15]): > 1000 | solubility [16]: 2.6 µg/mL (≈ 5.82 µM) | Activity (HepG2): >= 30 uM

From ChEMBL document CHEMBL3351394 (J Med Chem, 2014)
